Data reported in ChEMBL document CHEMBL2093137, “WHO-TDR NTD Screening”.
Converted amounts (≈) assume the structure as drawn.

Experiments:
[1] = tested on: Trypanosoma brucei brucei; assay: WHO-TDR: Human African Trypanosomiasis (HAT); type: functional, organism-based; conditions: Squib-427
Outline: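 Screening used a 10,000-compound diverse library supplied by Life Chemicals and filtered for drug-likeness and reactive groups. Whole bloodstream-form parasites of Trypanosoma brucei Squib 427 strain were assayed according to previously published standard procedures, with reference drugs as positive controls. The reported measure is IC50, reflecting antiparasitic potency.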

[2] = tested on: Onchocerca ochengi; assay: WHO-TDR: Onchocerciasis; type: functional; design: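 at 12.5 µM on microfilariae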
Outline: (§1)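 Whole-organism screen of a 10,000-compound diverse library from Life Chemicals, filtered for drug-likeness and reactive groups, against microfilariae of Onchocerca ochengi or Onchocerca lienalis, used as animal-pathogen stand-ins for the human parasite. The assay followed previously published standard procedures, with reference drugs as positive controls. Activity is reported as percent inhibition and as IC50.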

[3] = tested on: Trypanosoma cruzi; assay: WHO-TDR: Chagas disease; type: functional, organism-based, Homo sapiens; conditions: MRC5
Outline: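 Following previously published standard procedures, with a reference drug as positive control, a whole-organism assay was run on Trypanosoma cruzi Tulahuen CL2 beta-galactosidase strain amastigotes inside MRC-5SV2 human lung fibroblast host cells. The 10,000 compounds tested formed a diverse Life Chemicals library filtered for drug-likeness and reactive groups. Results are expressed as IC50 for antiparasitic potency.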

[4] = tested on: Schistosoma mansoni; assay: WHO-TDR: Schistosomiasis; type: functional; design: concentration or dose not given beside the values
Outline: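 Whole-organism screen of a 10,000-compound diverse library from Life Chemicals, filtered for drug-likeness and reactive groups, against larval and/or adult worms of Schistosoma mansoni Puerto Rican strain. The assay followed previously published standard procedures, with a reference drug as positive control. Activity is reported as percent inhibition and as IC50.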

[5] = tested on: Leishmania infantum; assay: WHO-TDR: Leishmaniasis; type: functional, organism-based, Mus musculus; conditions: Macrophage
Outline: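 The screened collection came from Life Chemicals: 10,000 diverse compounds selected after filtering for drug-likeness and reactive groups. Each was tested in a whole-organism assay against Leishmania infantum MHOM/MA(BE)/67 amastigotes inside murine peritoneal macrophages, using previously published standard procedures and a reference drug as positive control. Results are IC50 values for antiparasitic potency.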

[6] = tested on: Brugia malayi; assay: WHO-TDR: Lymphatic Filariasis; type: functional; design: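 tested at 10 µM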
Outline: as §1, with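 “Brugia malayi microfilariae.” for “microfilariae of Onchocerca ochengi or Onchocerca lienalis, used as animal-pathogen stand-ins for the human parasite.”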

[7] = tested on: Plasmodium falciparum K1; assay: WHO-TDR: Malaria; type: functional, organism-based, Homo sapiens; conditions: Erythrocyte
Outline: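 This whole-organism screen covered 10,000 drug-likeness-filtered and reactive-group-filtered compounds from Life Chemicals. The target was the Plasmodium falciparum K1 strain in human red blood cells, and the readout was antiplasmodial IC50.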

[8] = WHO-TDR: Cytotoxicity; type: toxicity, cell-based; conditions: human, MRC5 cells

IC50 [1] [µg/mL] | IC50 [5] [µg/mL] | IC50 [7] [µg/mL] | SMILES | % Inhibition [2] [%] | IC50 [3] [µg/mL] | % Inhibition [4] [%] | % Inhibition [6] [%] | IC50 [8] [µg/mL]
> 9.31 | > 9.31 | 9.31 (≈ 30 µM) | OCc1cnc(SCc2ccccc2)n1Cc1ccccc1 | 100 | > 9.31 | 0 | 25 | > 9.31
> 8.51 | > 8.51 | > 8.51 | CSc1ccccc1NC(=O)c1ccc(Cl)s1 | 100 | > 8.51 | 0 | 25 | > 8.51
4.84 (≈ 11.1 µM) | > 13.1 | > 13.1 | O=C(CSc1ncc(CO)n1Cc1ccc(Cl)cc1)NCc1ccccc1Cl | 100 | 4.39 (≈ 10.1 µM) | 0 | 25 | > 13.1
> 12 | > 12 | > 12 | O=C(Cc1csc(Nc2ccc(OC(F)(F)F)cc2)n1)NCC1CCCO1 (stereo not drawn) | 100 | 5.45 (≈ 13.6 µM) |  | 20 | > 12
> 12 | > 12 | > 12 | O=C(Cc1csc(Nc2ccc(F)cc2)n1)N1CCN(c2ncccn2)CC1 | 100 | 5.13 (≈ 12.9 µM) |  | 20 | > 12
> 12.5 | 8.54 (≈ 20.4 µM) | > 12.5 | COc1ccc(OC)c(Nc2nc(CC(=O)NCc3ccccc3Cl)cs2)c1 | 100 | 3.77 (≈ 9.02 µM) |  | 20 | 2.13 (≈ 5.1 µM)
4.46 (≈ 10.3 µM) | 6.7 (≈ 15.5 µM) | > 12.9 | O=C(Cc1csc(Nc2cccc(Cl)c2)n1)N1CCN(C(=O)c2ccco2)CC1 | 100 | 4.55 (≈ 10.6 µM) |  | 20 | 3.98 (≈ 9.24 µM)
> 10.8 | 2.55 (≈ 7.11 µM) | > 10.8 | O=C(Cc1csc(Nc2cccc(Cl)c2)n1)NCc1ccccn1 | 100 | 1.71 (≈ 4.75 µM) |  | 0 | 1.76 (≈ 4.91 µM)
> 11.9 | > 11.9 | 4.83 (≈ 12.2 µM) | O=C(CSC1=Nc2cccnc2Nc2ccccc21)Nc1ccc(F)c(F)c1 | 100 | > 11.9 | 0 | 0 | > 11.9
> 13.3 | > 13.3 | 13.3 (≈ 30 µM) | O=C(CSC1=Nc2cccnc2Nc2ccccc21)Nc1ccc(OC(F)(F)F)cc1 | 100 | > 13.3 | 0 | 0 | > 13.3
> 11.6 | > 11.6 | > 11.6 | O=S(=O)(NCC(c1cccs1)N1CCOCC1)c1ccc(Cl)cc1 (stereo not drawn) | 100 | > 11.6 | 0 | 0 | > 11.6
> 11.8 | > 11.8 | > 11.8 | O=S(=O)(NCC(c1cccs1)N1CCOCC1)c1ccc(Cl)s1 (stereo not drawn) | 100 | > 11.8 | 0 | 0 | > 11.8
3.44 (≈ 9.49 µM) | > 10.9 | > 10.9 | CN(C)C(CNS(=O)(=O)c1ccc(Cl)s1)c1ccc(F)cc1 (stereo not drawn) | 100 | > 10.9 | 0 | 0 | > 10.9
2.99 (≈ 7.95 µM) | > 11.3 | > 11.3 | CN(C)C(CNS(=O)(=O)c1ccc2c(c1)CCCC2)c1ccc(F)cc1 (stereo not drawn) | 100 | 4.67 (≈ 12.4 µM) | 0 | 0 | > 11.3
> 12.5 | > 12.5 | > 12.5 | COc1ccc(C(CNS(=O)(=O)c2ccc(Cl)s2)N2CCOCC2)cc1 (stereo not drawn) | 100 | > 12.5 | 0 | 0 | > 12.5
4.02 (≈ 10.1 µM) | > 12 | > 12 | COc1ccc(S(=O)(=O)NCC(c2cccc3ccccc23)N(C)C)cc1C (stereo not drawn) | 100 | > 12 | 0 | 0 | > 12

IC50 [1] [µg/mL] | IC50 [5] [µg/mL] | IC50 [7] [µg/mL] | SMILES | % Inhibition [2] [%] | IC50 [3] [µg/mL] | % Inhibition [4] [%] | % Inhibition [6] [%] | IC50 [8] [µg/mL]
4.12 (≈ 9.71 µM) | > 12.7 | 8.79 (≈ 20.7 µM) | Cc1ccc(S(=O)(=O)NCC(c2cccc3ccccc23)N2CCOCC2)cc1C (stereo not drawn) | 100 | 4.18 (≈ 9.85 µM) | 0 | 25 | > 12.7
> 12.2 | > 12.2 | > 12.2 | O=C(NCCOc1ccc(-c2ccc(F)cc2)nn1)c1cccc(C(F)(F)F)c1 | 100 | > 12.2 | 0 | 25 | > 12.2
> 12.5 | > 12.5 | > 12.5 | Cc1ccc(Cn2c(CO)cnc2SCC(=O)Nc2cccc3ccccc23)cc1 | 100 | > 12.5 | 0 | 25 | > 12.5
> 13.7 | > 13.7 | > 13.7 | CCOC(=O)c1ccccc1NC(=O)CSc1ncc(CO)n1Cc1ccc(OC)cc1 | 100 | > 13.7 | 0 | 25 | > 13.7
> 16 | > 16 | > 16 | O=C(C1CCN(S(=O)(=O)c2cccs2)CC1)N(Cc1cccnc1)c1nc2c(F)cc(F)cc2s1 | 0 | 0.535 (≈ 1 µM) | 0 | 25 | > 10.9
0.378 (≈ 0.971 µM) | 0.313 (≈ 0.804 µM) | 0.637 (≈ 1.64 µM) | Cc1ccc(-n2ncc3c(=O)[nH]c(-n4nc(C)cc4NC(=O)C4CC4)nc32)cc1 | 100 | 0.214 (≈ 0.55 µM) | 0 | 0 | 0.591 (≈ 1.52 µM)
4.02 (≈ 10.1 µM) | > 12 | > 12 | CS(=O)(=O)c1ccccc1C(=O)Nc1nc(-c2cc3ccccc3o2)cs1 | 100 | 4.3 (≈ 10.8 µM) | 0 | 0 | 5.25 (≈ 13.2 µM)
> 11.1 | > 11.1 | > 11.1 | CSc1cccc2sc(N3CCN(C(=O)c4ccccc4)CC3)nc12 | 100 | 4.19 (≈ 11.3 µM) | 0 | 0 | > 11.1
> 14.9 | > 14.9 | > 14.9 | CSc1ccc2nc(N(Cc3cccnc3)C(=O)c3ccc(C(=O)c4ccccc4)cc3)sc2c1 | 0 | 0.874 (≈ 1.76 µM) | 0 | 0 | > 14.9
> 13.4 | > 13.4 | 0.145 (≈ 0.324 µM) | CSc1ccc2nc(N(Cc3cccnc3)C(=O)c3ccc(C(C)(C)C)cc3)sc2c1 | 25 | 0.556 (≈ 1.24 µM) | 0 | 0 | 7.16 (≈ 16 µM)
> 15.5 | > 15.5 | 4.49 (≈ 8.71 µM) | CS(=O)(=O)c1ccc2nc(N(Cc3cccnc3)C(=O)c3cccc(Oc4ccccc4)c3)sc2c1 | 0 | 0.275 (≈ 0.533 µM) | 0 | 0 | > 15.5
> 14.2 | 4.6 (≈ 9.71 µM) | > 14.2 | CS(=O)(=O)c1ccc2nc(N(Cc3cccnc3)C(=O)c3ccc4ccccc4c3)sc2c1 | 0 | 0.225 (≈ 0.475 µM) | 0 | 0 | > 14.2
> 14.1 | > 14.1 | 8.28 (≈ 17.6 µM) | CSc1cccc(C(=O)N(Cc2cccnc2)c2nc3ccc(S(C)(=O)=O)cc3s2)c1 | 0 | 0.383 (≈ 0.816 µM) | 0 | 0 | > 14.1
4.07 (≈ 9.6 µM) | > 12.7 | > 12.7 | O=C(Nc1nc2c(s1)CCCC2)C1CCN(S(=O)(=O)c2ccc(F)cc2)CC1 | 100 | 2.79 (≈ 6.58 µM) | 0 | 0 | > 12.7
0.586 (≈ 1.13 µM) | > 15.6 | 8.56 (≈ 16.5 µM) | O=C(Nc1nc(-c2ccc3c(c2)OCCO3)cs1)C1CCN(S(=O)(=O)c2ccc(Cl)cc2)CC1 | 50 | 0.697 (≈ 1.34 µM) | 0 | 0 | 2.74 (≈ 5.28 µM)
